# ChEMBL document CHEMBL1177842, “New 6-amino-[1,2,4]triazolo[3,4-b][1,3,4]thiadiazines and [1,2,4]triazolo[3,4-b] [1,3,4]thiadiazin-6-ones: synthesis, characterization and antibacterial activity evaluation” (2010)
# Activity calls are given as the source filed them. The calls are words filed in the database; no cut-off is given here.
# Legend:
# Format in all cases: functional
# Bacillus cereus = assay: Antibacterial activity against Bacillus cereus ATCC 13061 after 24 hrs by broth microdilution technique
# Method in brief: (§1)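 MIC by broth microdilution following NCCLS recommendations. Strains were grown in Mueller-Hinton broth and the inoculum was 5 × 10^5 cfu in 1 mL. Compounds were dissolved in DMSO and serially diluted in tubes to final concentrations of 1024 down to 2 µg/mL. 24 h old inoculum was added. After 35 °C for 24 h, the MIC was the lowest concentration inhibiting visible growth. Tetracycline and ampicillin served as standards.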
# Escherichia coli = assay: Antibacterial activity against Escherichia coli ATCC 25922 after 24 hrs by broth microdilution technique; conditions: ATCC 25922, 24 h; method in brief: as §1
# Staphylococcus aureus = assay: Antibacterial activity against Staphylococcus aureus ATCC 25923 after 24 hrs by broth microdilution technique; conditions: ATCC 25923, 24 h; method in brief: as §1
# Acinetobacter baumannii = assay: Antibacterial activity against Acinetobacter baumannii ATCC 19606 after 24 hrs by broth microdilution technique; method in brief: as §1
# Enterobacter cloacae = assay: Antibacterial activity against Enterobacter cloacae ATCC 49141 after 24 hrs by broth microdilution technique; method in brief: as §1
# Enterococcus faecalis = assay: Antibacterial activity against Enterococcus faecalis ATCC 29212 after 24 hrs by broth microdilution technique; conditions: ATCC 29212, 24 h; method in brief: as §1
# [1] = test system: Staphylococcus epidermidis; assay: Antibacterial activity against Staphylococcus epidermidis ATCC 14990 after 24 hrs by broth microdilution technique; conditions: ATCC 14990, 24 h; method in brief: as §1
# Citrobacter freundii = assay: Antibacterial activity against Citrobacter freundii […] after 24 hrs by broth microdilution technique; method in brief: as §1
# Pseudomonas aeruginosa = assay: Antibacterial activity against Pseudomonas aeruginosa ATCC 9027 after 24 hrs by broth microdilution technique; method in brief: as §1
SMILES,"MIC (Bacillus cereus; ATCC 13061, 24 h) [µg/mL]",MIC (Escherichia coli) [µg/mL],MIC (Staphylococcus aureus) [µg/mL],"MIC (Acinetobacter baumannii; ATCC 19606, 24 h) [µg/mL]","MIC (Enterobacter cloacae; ATCC 49141, 24 h) [µg/mL]",MIC (Enterococcus faecalis) [µg/mL],MIC [1] [µg/mL],MIC (Citrobacter freundii) [µg/mL],"MIC (Pseudomonas aeruginosa; ATCC 9027, 24 h) [µg/mL]",MIC (Bacillus cereus),MIC (Acinetobacter baumannii),MIC (Enterobacter cloacae),MIC (Pseudomonas aeruginosa)
Nn1c(SCC(=O)Nc2ccccc2)nnc1-c1ccc(S(=O)(=O)c2ccc(Cl)cc2)cc1,1020,128,128,1020,512,1020,256,512,32,,,,
Nn1c(-c2ccc(S(=O)(=O)c3ccccc3)cc2)n[nH]c1=S,1020,512,512,512,512,1020,128,512,512,,,,
O=S(=O)(c1ccc(Cl)cc1)c1ccc(-c2nnc3n2N=C(Nc2ccccc2)CS3)cc1,1020,128,256,512,1020,1020,1020,128,64,,,,
O=C1CSc2nnc(-c3ccc(S(=O)(=O)c4ccc(Cl)cc4)cc3)n2N1,1020,128,256,256,512,512,256,512,128,,,,
O=C1CSc2nnc(-c3ccc(S(=O)(=O)c4ccc(Br)cc4)cc3)n2N1,1020,128,1020,256,512,1020,1020,512,128,,,,
Nn1c(S)nnc1-c1ccc(S(=O)(=O)c2ccc(Br)cc2)cc1,1020,1020,512,128,512,1020,512,512,512,,,,
Nn1c(SCC(=O)O)nnc1-c1ccc(S(=O)(=O)c2ccc(Br)cc2)cc1,1020,64,512,1020,1020,512,512,512,256,,,,
O=c1[nH]n2c(-c3ccc(S(=O)(=O)c4ccc(Br)cc4)cc3)nnc2sc1=O,1020,512,64,1020,512,1020,512,512,64,,,,
CCOC(=O)C1Sc2nnc(-c3ccc(S(=O)(=O)c4ccc(Cl)cc4)cc3)n2NC1=O (configuration not stated),1020,512,1020,1020,512,1020,1020,512,128,,,,
CC1(C)S[C@@H]2[C@H](NC(=O)[C@H](N)c3ccccc3)C(=O)N2[C@H]1C(=O)O [AMPICILLIN],,,< 2,,,< 2,< 2,2,,inactive,inactive,inactive,inactive
O=C1CSc2nnc(-c3ccc(S(=O)(=O)c4ccccc4)cc3)n2N1,1020,128,512,256,512,1020,32,512,128,,,,
Nn1c(SCC(=O)O)nnc1-c1ccc(S(=O)(=O)c2ccc(Cl)cc2)cc1,1020,64,128,1020,1020,256,256,512,256,,,,
Nn1c(SCC(=O)Nc2ccccc2)nnc1-c1ccc(S(=O)(=O)c2ccc(Br)cc2)cc1,512,256,64,1020,256,1020,256,1020,128,,,,
CN(C)[C@@H]1C(O)=C(C(N)=O)C(=O)[C@@]2(O)C(O)=C3C(=O)c4c(O)cccc4[C@@](C)(O)[C@H]3C[C@@H]12 [TETRACYCLINE],< 2,2,< 2,2,,32,32,2,16,,,inactive,
Nn1c(SCC(=O)O)nnc1-c1ccc(S(=O)(=O)c2ccccc2)cc1,1020,64,256,1020,1020,512,128,512,256,,,,
O=S(=O)(c1ccc(Br)cc1)c1ccc(-c2nnc3n2N=C(Nc2ccccc2)CS3)cc1,512,256,1020,512,512,1020,1020,512,256,,,,
Nn1c(-c2ccc(S(=O)(=O)c3ccc(Cl)cc3)cc2)n[nH]c1=S,1020,1020,512,128,512,1020,512,512,128,,,,
